The list is not random: actives were taken first. Their share in the collection is about 1.4%.
MOR-DOR ag: agonists of human mu-delta opioid receptor heterodimerization | activation, % at 9.3 µM | 340,000 compounds, 0.3% hits | P35372+P41143 | cells, OPRM1-OPRD1 heterodimerization, luminescence; in the data active means activation above about 18%;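 further: 0% = vehicle-treated cells and 100% = reference agonist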
Arrestin-AP2 inh: human beta-arrestin and AP2 interaction inhibition; 340,000 compounds, 0.31% hits; FITC-arrestin peptide / GST-AP2 beads, flow cytometry; AP2 beta2 appendage carries R879A mutation; inhibition, % at 10 µM; AID 504490;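 active means inhibition above a set limit, near 3 SD of compounds lacking own fluorescence, cut at about 54% in these data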;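 further: plate controls were DMSO wells for no effect and 5 µM unlabelled arrestin peptide for full effect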
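Assay system: GST-AP2 R879A bound to glutathione beads, E. coli-expressed; Medium: PBS with 0.05% Tween 20 and 0.1% BSA; Also added: fluorescein-tagged arrestin peptide at 50 nM final; Timing: 12 min plus 1 h, RT; Measured by: flow cytometry, FL1 (488/535 nm); Evaluation: percent drop in bead-associated FITC signal.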
DAGLB inh: blocks human DAGLB lipase activity. Q8NCG7. HEK293T DAGLB membrane lysate, EnzChek fluorogenic substrate. inhibition, % at 5.17 µM. 340,000 compounds, 0.059% hits; in the data active means inhibition above about 34%;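 further: 0% = enzyme with vehicle and 100% = wells lacking enzyme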
Target sequence (Q8NCG7 whole entry, looked up): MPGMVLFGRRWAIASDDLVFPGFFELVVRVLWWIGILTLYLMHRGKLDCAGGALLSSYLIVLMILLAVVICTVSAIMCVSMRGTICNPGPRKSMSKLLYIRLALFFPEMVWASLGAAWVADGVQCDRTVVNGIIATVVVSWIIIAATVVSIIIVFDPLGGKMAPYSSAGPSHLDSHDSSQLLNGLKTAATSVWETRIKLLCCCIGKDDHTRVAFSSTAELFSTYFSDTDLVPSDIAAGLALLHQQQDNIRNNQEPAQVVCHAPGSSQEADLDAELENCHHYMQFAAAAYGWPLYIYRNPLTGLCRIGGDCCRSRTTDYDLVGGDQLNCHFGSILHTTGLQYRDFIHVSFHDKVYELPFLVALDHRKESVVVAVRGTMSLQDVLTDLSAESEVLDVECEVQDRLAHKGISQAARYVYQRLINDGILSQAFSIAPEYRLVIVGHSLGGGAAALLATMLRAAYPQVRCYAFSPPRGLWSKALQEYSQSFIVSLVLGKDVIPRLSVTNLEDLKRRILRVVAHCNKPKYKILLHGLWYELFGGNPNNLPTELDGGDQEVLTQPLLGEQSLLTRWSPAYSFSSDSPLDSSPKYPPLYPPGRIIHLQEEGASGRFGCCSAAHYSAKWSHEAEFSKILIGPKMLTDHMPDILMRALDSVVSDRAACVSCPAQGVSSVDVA
HTR5A inv ctr: HTR5A inverse agonism, opioid heterodimer counter-screen; P47898; HTR5A cell line, luminescence; 340,000 compounds, 0.083% hits; AID 504634; inhibition, % at 9.3 µM; in the data active means inhibition mostly above about 23%, no sharp cut-off; inactive means mostly below about 18%;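 further: 0% = cells with DMSO and 100% = no-cell wells with DMSO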
HTR5A ag ctr: activates human HTR5A in OPRM1-OPRD1 agonist counter-screen; HTR5A agonist assay, luminescence, cell-based; activation, % at 9.3 µM; 340,000 compounds, 0.61% hits; AID 504692; P47898; in the data active means activation mostly above about 9.5%, no sharp cut-off; inactive means mostly below about 7.6%;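 further: 0% = cells with vehicle only and 100% = reference agonist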
MOR-DOR inv ag: inverse agonist of human OPRM1-OPRD1 heterodimerization; P35372+P41143; cell-based MOR-DOR heterodimer luminescence, inverse agonism; inhibition, % at 9.3 µM; 340,000 compounds, 0.21% hits; AID 504357; in the data active means inhibition above about 22%, passing the limit was not always enough;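 further: 0% = cells with DMSO and 100% = wells without cells with DMSO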
OPRM1-D1 inv cf: OPRM1-OPRD1 heterodimer inverse agonism, confirmation; AID 504900; inhibition, % at 9.3 µM; shares compounds with MOR-DOR inv ag; cells expressing OPRM1/OPRD1 heterodimer, luminescence; 580 compounds, 20% hits; in the data active means inhibition above about 32%;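 further: 0% = cells with DMSO and 100% = wells lacking cells with DMSO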
HTR5A inv ctr2: counter-screen for OPRM1-OPRD1 inverse agonists: human HTR5A inverse agonism; 580 tested, under 10 active; shares compounds with MOR-DOR inv ag; HTR5A-expressing cells, luminescence; AID 504914; inhibition, % at 9.3 µM; call rule not given here;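 further: 0% = cells with DMSO and 100% = no-cell wells with DMSO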
Arr-AP2 CP1: inhibitors of human beta-arrestin and AP2 interaction | shares compounds with Arrestin-AP2 inh | GST-AP2 beads, FITC arrestin peptide binding, flow cytometry; GST-fused beta2-adaptin appendage, R879A mutant | inhibition, % at 10 µM | 1,300 compounds, 2% hits | AID 504908;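 active means inhibition above a set limit, roughly 3 SD of non-fluorescent compound noise, cut at about 38% in these data; inactive means inhibition at or below that limit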;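 further: loss of bead fluorescence from 50 nM FITC arrestin peptide bound to appendage; 0% = negative control wells and 100% = excess unlabelled arrestin peptide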
GST GSH counter: disrupts GST binding to glutathione beads, arrestin-AP2 artifact. GST-fluorescein binding to GSH beads, fluorescence, counter-screen. inhibition, % at 10 µM. 1,300 compounds, 2% hits. shares compounds with Arrestin-AP2 inh. AID 588338;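 active means inhibition above 50%, about 3 SD of the inhibition seen with non-fluorescent compounds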;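 further: fluorescein maleimide labelled GST captured on 4 micron glutathione beads; higher means more loss of bead fluorescence from quenching or blocked binding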
* = called active by the depositor; i = inactive; . = no result shown.

SMILES	MOR-DOR ag	Arrestin-AP2 inh	DAGLB inh	HTR5A inv ctr	HTR5A ag ctr	MOR-DOR inv ag	OPRM1-D1 inv cf	HTR5A inv ctr2	others
C[N+](C)(C)CCC(=O)N1C/C(=C/c2ccccc2)C(=O)/C(=C\c2ccccc2)C1	-2.2	10.5	-8.7	-5.2	1.4	9.7	.	.
N#Cc1cnn2c(=O)[nH]cnc12	.	.	-1.7	.	.	.	.	.
Cc1cc(NC(=O)CSCC(=O)OCC(=O)c2cccc(Br)c2)no1	-6.5	-4.0	3.1	20.4	-8.3	26.8*	-34.5	6.6
C[C@@H]1CN([C@@H](C)CO)C(=O)CCCn2nncc2CO[C@H]1CN(C)S(=O)(=O)c1cccs1	.	.	0.8	.	.	.	.	.
CCc1ccccc1S(=O)(=O)Cc1ccc(C(=O)NCc2ccc3c(c2)OCO3)o1	-0.1	9.9	2.0	14.2	-5.1	0.5	.	.
O=C(NC(Cc1ccccc1)C(=O)N1CCN(c2ccc(F)cc2)CC1)c1ccccc1 (stereo unspecified)	.	.	-1.2	.	.	.	.	.
COc1cc2c(cc1NC(=O)Nc1cccc(C)c1)oc1ccccc12	0.6	2.9	-5.4	-20.9	5.9	-3.2	.	.	Arr-AP2 CP1=14.4;GST GSH counter=7.4
OC1CCN(c2cc(-c3ccccc3)nc3cc(-c4ccc(F)cc4)nn23)CC1	-1.8	-6.1	-0.7	-3.0	1.2	8.7	.	.
Cc1ccc(N/N=C/c2c(O)cc(C)oc2=O)cc1	-9.2	-10.5	1.1	2.4	-1.1	45.7*	43.5*	-5.7
Cc1nc2c3ccccc3n(CC(=O)c3ccc(F)cc3)c(=O)n2n1	-6.1	5.3	1.8	23.5	-8.5	31.2*	i	-19.1
COc1ccc(NS(=O)(=O)c2ccc3ccccc3c2)c2ncccc12	-7.0	15.1	-1.5	12.5	-5.1	38.9*	10.2	-10.9
Cn1nnc(NC(=S)NC(=O)c2cccc3c(Cl)cccc23)n1	-5.9	55.9*	-2.1	14.6	-3.6	31.4*	-12.7	16.5	Arr-AP2 CP1=0.2;GST GSH counter=-7.6
O=C(COc1ccc(Br)cc1CO)Nc1ccc(S(=O)(=O)N2CCCCC2)cc1	4.9	-18.3	-2.3	-6.6	1.8	-25.6	.	.
CCOc1ccccc1C(=O)Nc1cc2c(cc1N1CCCC1)n(CC)c(=O)n2CC	-1.3	15.5	2.4	-3.3	-2.9	6.6	.	.	Arr-AP2 CP1=1.4;GST GSH counter=0.2
O=[N+]([O-])c1cccc(N/N=C/c2cc([N+](=O)[O-])ccc2O)c1	3.1	7.8	10.6	-1.5	0.6	-17.7	.	.
N#C/C(=C1/C(=O)Nc2ccc(Br)cc21)c1ccccn1	-10.5	11.9	-1.4	11.5	-4.2	49.1*	i	3.9
Nc1nc(-c2ccccn2)nc(N)c1Cc1ccc(Cl)cc1Cl	-7.2	-8.4	-3.9	6.0	-2.3	36.4*	-12.0	-20.7
O=C(NNc1ccccc1)c1ccc(Cl)c(Cl)c1	-9.2	-5.2	-2.5	8.5	-2.2	40.1*	53.8*	14.3
O=C1C(=O)N(CCN2CCCCC2)c2ccccc21	-12.6	26.2	-2.5	25.1	-4.9	71.9*	73.6*	4.5
O=C(CC1(O)C(=O)Nc2ccccc21)c1cccnc1 (stereo unspecified)	-9.1	31.3	-0.1	5.1	0.2	52.1*	-41.2	-3.5
COc1ccc(CCN2CC(C(=O)NCCc3ccc(F)cc3)CCC2=O)cc1 (stereo unspecified)	-1.9	11.2	0.4	15.2	-2.2	9.7	.	.	Arr-AP2 CP1=3.6;GST GSH counter=-4.7
Cc1ccc([C@H]2C[C@H](O)[C@@H](n3cc(C4CC4)nn3)CN2C(=O)c2cccs2)cc1	.	.	-2.9	.	.	.	.	.
Cc1ccc(NNC(=O)C(=O)N2CCCCC2)cc1	-5.4	16.9	1.9	2.8	-0.8	27.9*	3.3	-5.8
O=C(CC1(O)C(=O)Nc2ccccc21)c1ccccc1O (stereo unspecified)	-8.9	3.6	1.0	-1.4	-4.7	50.4*	24.0	7.0
CCCCCC(=O)NNC(=S)NC(=O)c1ccccc1[N+](=O)[O-]	-5.8	45.6	-0.1	-3.0	-8.5	30.0*	-140.2	10.6

Screening data: PubChem BioAssay, several laboratories
